# NR1D1 modulator – modulators of human Rev-erb alpha DNA binding | Rev-erbα–FITC-DNA binding, fluorescence polarization, 90 min | activity, % at 10 µM | actives 0.79% (n = 370,000) | AID 1259318;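 active means activity above about 14%, limit read from the data; passing the limit was not always enough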
# PG9 Ab binder – small molecules binding HIV-1 gp120 antibody PG9 | TR-FRET gp120-PG9 antibody binding | inhibition, % at 6.7 µM | AID 624416 | actives 0.43% (n = 360,000); in the data active means inhibition above about 8.5%
# SKN-1 inh – inhibitors of C. elegans SKN-1 | actives 0.49% (n = 360,000) | AID 624304 | C. elegans VP596 Pgst-4::GFP/RFP ratio, acrylamide-induced, 24 h | inhibition, % at 21.8 µM;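 active means interference check ratio from 0.5 to 1.5 plus GFP to RFP signal ratio inhibition reaching or exceeding a fixed threshold, cut at about 30% in these data, passing the limit was not always enough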
# NR2E3 ag-1 – human photoreceptor-specific nuclear receptor agonism. Q9Y5X4. CHO-S Gal4-NCOR/VP16-NR2E3 two-hybrid, luciferase. inhibition of corepressor binding, % at 3.98 µM. actives 0.35% (n = 360,000). AID 602229;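 active means inhibition above the mean of all tested compounds plus 3 SD, cut at about 70% in these data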;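 further: higher means lower luciferase signal from less NR2E3 corepressor binding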
# Target sequence (Q9Y5X4 whole entry, looked up, the tested form may be a part): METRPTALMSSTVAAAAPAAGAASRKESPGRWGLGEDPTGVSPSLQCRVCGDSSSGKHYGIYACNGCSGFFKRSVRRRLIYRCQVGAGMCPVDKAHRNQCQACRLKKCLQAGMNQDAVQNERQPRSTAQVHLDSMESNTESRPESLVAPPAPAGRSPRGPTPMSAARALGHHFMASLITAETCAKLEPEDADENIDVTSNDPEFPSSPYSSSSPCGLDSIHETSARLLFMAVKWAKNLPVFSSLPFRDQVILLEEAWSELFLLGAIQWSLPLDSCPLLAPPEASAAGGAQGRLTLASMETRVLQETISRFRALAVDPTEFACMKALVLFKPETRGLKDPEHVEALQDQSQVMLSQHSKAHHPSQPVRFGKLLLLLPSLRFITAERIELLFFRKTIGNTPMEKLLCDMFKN
# MT1-MMP act inh – inhibitors of human MT1-MMP activation; P50281; HT1080 RFP-PRO-GFP cells, GFP/RFP ratio fluorescence, overnight; percent of plate control window, DMSO zero; GFP/RFP ratio change, % at 20 µM; actives 0.061% (n = 360,000); AID 651647;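 active means GFP/RFP ratio change of at least 30% with cell ATP level not reduced by more than half and red fluorescence within 50% of control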
#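 Material – HT1080 RFP-PRO-GFP cells · Control set – DMSO wells and RFP-L50D-GFP cells · Incubation – overnight cell settling, then overnight compound exposure, 37 °C, 5% CO2 · Compound dosing – single-point 20 µM compound, 1% DMSO · Read-out – GFP/RFP fluorescence ratio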
# NR2E3 ag-2 – activates human photoreceptor nuclear receptor NR2E3. Q9Y5X4. GST-NR2E3/biotin-RetCOR TR-FRET, 1536-well. inhibition of corepressor binding, % at 4.78 µM. actives 0.12% (n = 320,000). AID 2300;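 active means percent inhibition above the cutoff of mean plus 3 SD of all tested compounds, set per screening campaign, cut at about 20% in these data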
#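 System: GST-NR2E3 and biotin-RetCOR proteins; probe or stimulus: 7 nM biotin-RetCOR; doses: compound at 4.8 µM, single dose; schedule: Compound–protein incubation for 5 h at 4 °C; detection: time-resolved FRET; read-out: percent inhibition; controls: biotin wells as high control, 0.6% DMSO wells as low control; format: 1536-well plates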
# NR2E3 ag conf – NR2E3 agonism confirmed in two-hybrid assay | shares compounds with NR2E3 ag-1 | CHO-S mammalian two-hybrid NR2E3-NCOR, luciferase luminescence | inhibition, % at 3.98 µM | actives 51% (n = 2,300);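 active means average inhibition above a cutoff equal to the mean inhibition of all tested compounds plus one SD, cut at about 70% in these data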
# GAL4-VP16 luc – counter-screen for NR2E3 agonists: GAL4-VP16 reporter inhibitors; inhibition, % at 3.98 µM; shares compounds with NR2E3 ag-1; CHO-S GAL4-VP16 luciferase reporter, luminescence; actives 29% (n = 2,300);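 active means mean inhibition above a cutoff equal to the average over all tested compounds plus one standard deviation, cut at about 70% in these data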;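 further: luciferase from a UAS reporter driven by GAL4-VP16 transactivation; higher means less reporter light so more repression of VP16 activity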
# Hits are given with their value; 0 = inactive; - = not tested or not shown. Only some compounds are listed: those with a hit (about 1.9% of all), similar ones and a draw of the others.
SMILES,NR1D1 modulator,PG9 Ab binder,SKN-1 inh,NR2E3 ag-1,MT1-MMP act inh,NR2E3 ag-2,NR2E3 ag conf,GAL4-VP16 luc
COc1cc2c(cc1OC)[C@](C)(c1ccccc1)C[C@@H]2NCC=C(C)C,0,0,-,-,-,-,-,-
COc1nc(-c2ccc(C)cc2)ccc1-c1noc(-c2ccco2)n1,0,0,0,0,0,0,-,-
CCn1c(=O)cc(SCC(=O)Nc2ccc(C)cn2)c2ccccc21,0,22.5,0,74.5,0,0,95.1,0
O=C(Nc1cccc([N+](=O)[O-])c1)c1cc2ccccc2cc1O,0,0,0,85,-,0,99,0
CC1(C)S[C@@H]2[C@H](NC(=O)[C@H](NC(=O)N3CCNC3=O)c3ccccc3)C(=O)N2C1C(=O)O (stereo not given in full),0,-,-,-,-,-,-,-
Cc1cc(NC(=O)c2ccc3c(c2)C(=O)N(C)C3=O)no1,0,0,0,0,0,0,-,-
Cn1c(=O)c2c(nc(NCc3ccco3)n2C/C=C/c2ccccc2)n(C)c1=O,0,0,0,0,0,0,88,0
CC1=C(C)C(=O)C(CCCCC#CCCCC#CCO)=C(C)C1=O,-,-,0,0,0,0,-,-
C1=C(CCNc2ncnc3c2[nH]c2ccccc23)CCCC1,0,0,0,74,0,0,97,81
CCCCCCC12Cc3cc(OC)c(OC)cc3C(O1)c1c(cc(C)oc1=O)O2 (stereo not given),0,0,-,-,-,-,-,-
O=C(c1ccc2c(c1)C(=O)NC2=O)c1ccc2c(c1)C(=O)NC2=O,0,0,-,-,-,-,-,-
O=C1C=CC2(O[C@H](c3ccccc3)[C@@H](c3ccccc3)O2)[C@H](Sc2ccccc2O)C1,0,0,0,0,0,-,92,0
CCCCCc1c(-c2ccccc2OC)ncn1CCc1ccccc1OC,0,0,0,0,0,-,0,0
O=c1c(Cl)c(N2CCN(c3ccc(F)cc3)CC2)cnn1C12CC3CC(CC(C3)C1)C2,0,0,0,0,0,0,71,0
N#Cc1cc2c(nc1SCC(=O)N1CCOCC1)CCCCC2,0,0,0,73,-,0,0,0
CCCN(CC1CC1)C(=S)NC(=O)c1cc(Br)ccc1Cl,0,0,0,81.2,0,-,0,0
CCOC(=O)N1CCN(C(=O)C[C@@H]2C(=O)N(Cc3ccc(OC)cc3)C3=CCN(C(=O)OC(C)(C)C)C[C@]32C(=O)OCC)CC1,0,-,-,-,-,-,-,-
N#Cc1c(N)nc(-c2ccccc2)nc1-c1ccccc1,0,0,0,0,0,0,-,-
COc1ccc(-c2cc(C(=O)c3c(N)n(C)c(=O)n(C)c3=O)c3ccccc3n2)cc1,0,0,0,0,0,0,-,-
CC(C)[C@H](NC(=O)c1ccc(Cl)cc1Cl)C(=O)N1CCC[C@H]1C(=O)NCc1ccccc1,0,0,-,-,-,-,-,-
CCC(=O)Nc1sc(Cc2ccc3c(c2)OCO3)c(C)c1C(N)=O,0,0,0,0,0,0,-,-
CC(=O)Nc1ccc(SCC(=O)c2cc(C)n(-c3ccccc3F)c2C)cc1,0,0,0,0,0,0,0,0
Cc1cc(C)n(CCNC(=O)[C@@H](Cc2ccccc2)NC(=O)[C@H]2O[C@@H](n3ccc(=O)[nH]c3=O)[C@H](O)[C@@H]2O)n1,0,0,-,-,-,-,-,-
Cc1cc(C)nc(SCC(=O)Nc2ccc(N3CCOCC3)c(Cl)c2)n1,0,0,0,74,0,0,89,79
Cc1ccc(OCc2nn3c(C4CCCCC4)nnc3s2)cc1,0,-,-,-,-,-,-,-
O=[N+]([O-])c1ccc(NC(=S)NCCc2ccc(F)cc2)cc1,0,0,0,0,0,0,77.1,0
[O-]/[N+](=C/c1ccco1)c1ccccc1,0,0,0,0,0,0,-,-
